One test concerns the target Regulator of G-protein signaling 16 (Homo sapiens) (UniProt O15492). Put plainly: RGS16-Galphao binding modulators, SAR follow-up, biochemical, multiplexed bead flow cytometry, SAR compounds (AID 2298). Particulars: bead-based flow cytometry, AF488-Galphao binding to RGS16. The procedure, abridged:
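Test system: biotinylated RGS16 on colour-coded streptavidin beads, multiplexed with other RGS beads. Reagent: AF488-Galphao (AlF4-activated), 7 nM final. Compound: Nine-point threefold dilution series of compound. Timing: 30–90 min binding at room temperature. Measured by: flow cytometry, median FL1 fluorescence per bead set. Benchmarks: DMSO wells as full binding, RGS-free beads as background.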
(In flow cytometry, cells or beads pass a laser one at a time.)
Chain of Regulator of G-protein signaling 16 (Homo sapiens) (O15492 whole entry, looked up): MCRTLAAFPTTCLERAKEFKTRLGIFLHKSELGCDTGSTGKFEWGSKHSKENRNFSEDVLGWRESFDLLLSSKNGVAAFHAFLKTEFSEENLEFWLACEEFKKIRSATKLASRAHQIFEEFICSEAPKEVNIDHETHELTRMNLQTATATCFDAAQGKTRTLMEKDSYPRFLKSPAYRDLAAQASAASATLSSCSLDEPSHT
`NS(=O)(=O)c1ccc(N/N=C/c2ccc(O)c(O)c2O)c([N+](=O)[O-])c1`: the EC50 was 29 nM.

The same test, now with this note: bead-based flow cytometry, AF488-Galphao binding to RGS16; measured here: Ki derived from EC50, inhibitors.
`CC(NC(=O)c1sc2cc([N+](=O)[O-])ccc2c1Cl)C(C)(C)C` (centres undefined) gave a Ki of 170 nM.

In turn, `O=C(Cc1csc(N2CCOCC2)n1)N/N=C/c1ccc(O)c(O)c1O` showed a Ki of 670 nM.

The molecule `CN=c1scc(C)n1/N=C/c1ccc(O)c(O)c1O` had a Ki of 410 nM.

In turn, `COc1ccc(C2=CC(=O)C=CC2=O)cc1` returned a Ki of 120 nM.

For the molecule `O=C1C(Cl)=C(N2CCCCC2)C(=O)C(Cl)=C1c1cnc(N2CCCCC2)s1`, the Ki turned out to be 100 nM.

As for `O=c1c2ccccc2sn1-c1ccc(S(=O)(=O)N2CCCC2)cc1`, the Ki was 20 nM.

`Cc1[nH]n(-c2ccccc2)c(=S)c1C=Nc1cccc([N+](=O)[O-])c1` gave a Ki of 40 nM.

In turn, `CCOC(=O)c1sc(NC(=O)CSc2nnc(Cc3ccccc3)o2)c(C#N)c1C` came in with a Ki of 580 nM.

As to `CC(=O)OCCCNc1cc(Sc2nc3ccccc3s2)c2nonc2c1[N+](=O)[O-]`, the Ki was determined as 220 nM.

`CCN=c1scc(C)n1/N=C/c1ccc(O)c(O)c1O`: the inhibition constant (Ki) turned out to be 850 nM.

Molecule `COC(=O)CCC(=O)Nc1sc(C)c(C)c1C(N)=O` registered a Ki of 1140 nM.

As for `O=C(COc1ccccc1C(=O)N/N=C/c1ccc(O)c(O)c1)N/N=C/c1ccc(O)c(O)c1`, the Ki amounted to 90 nM.

Regarding `Cc1cc(Cl)ccc1N=c1ssnc1Cl`, the Ki stood at 40 nM.

The molecule `CN1CCN(C2=C(Cl)C(=O)C(c3cnc(N4CCCCC4)s3)=C(Cl)C2=O)CC1` displayed a Ki of 20 nM.

For the molecule `CCN(CC)S(=O)(=O)c1cccc(-c2n[nH]c(=S)n2/N=C/c2ccc(C(=O)OC)cc2)c1`, the Ki is 760 nM.

`CC1(C)OC(=O)C(=Cc2ccc(-c3ccc(S(N)(=O)=O)cc3)o2)C(=O)O1`: the Ki came out at 2840 nM.

With `CCC(=O)NC(c1ccc(C)cc1)c1cc([N+](=O)[O-])c2cccnc2c1O` (centres undefined), the Ki came to 4240 nM.

`NS(=O)(=O)c1ccc(N/N=C/c2ccc(O)c(O)c2O)c([N+](=O)[O-])c1` gave a Ki of 20 nM.

The molecule `Cc1cccc(N2CCN(C(=O)COc3nsc4nc(C)cc(C)c34)CC2C)c1` (centres undefined) returned a Ki of 1160 nM.

`O=C(NCCCN1CCOCC1)c1sc2cc([N+](=O)[O-])ccc2c1Cl` showed a Ki of 270 nM.

The molecule `CCN(CC)S(=O)(=O)c1cccc(C(=O)N/N=C/c2ccc(O)c(O)c2O)c1` yielded a Ki of 480 nM.

The molecule `Cc1cccc(N2CCN(C(=O)Cn3sc4nc(C)cc(C)c4c3=O)CC2C)c1` (centres undefined) displayed an inhibition constant (Ki) of 90 nM.

As to `Cc1[nH]n(-c2ccccc2)c(=S)c1C=NCCCN=Cc1c(C)[nH]n(-c2ccccc2)c1=S`, the Ki was determined as 330 nM.

One may read the EC50 as the concentration that produces a half-maximal response. The Ki is the dissociation constant of the complex between target and ligand, obtained from inhibition or displacement. A higher Ki goes with a looser hold on the target.
